Legend:
[1] = biological target: T1, PDK1 (Homo sapiens, UniProt O15530); test: Activity against PDK1; type: biochemical
T1 sequence (O15530 1-556): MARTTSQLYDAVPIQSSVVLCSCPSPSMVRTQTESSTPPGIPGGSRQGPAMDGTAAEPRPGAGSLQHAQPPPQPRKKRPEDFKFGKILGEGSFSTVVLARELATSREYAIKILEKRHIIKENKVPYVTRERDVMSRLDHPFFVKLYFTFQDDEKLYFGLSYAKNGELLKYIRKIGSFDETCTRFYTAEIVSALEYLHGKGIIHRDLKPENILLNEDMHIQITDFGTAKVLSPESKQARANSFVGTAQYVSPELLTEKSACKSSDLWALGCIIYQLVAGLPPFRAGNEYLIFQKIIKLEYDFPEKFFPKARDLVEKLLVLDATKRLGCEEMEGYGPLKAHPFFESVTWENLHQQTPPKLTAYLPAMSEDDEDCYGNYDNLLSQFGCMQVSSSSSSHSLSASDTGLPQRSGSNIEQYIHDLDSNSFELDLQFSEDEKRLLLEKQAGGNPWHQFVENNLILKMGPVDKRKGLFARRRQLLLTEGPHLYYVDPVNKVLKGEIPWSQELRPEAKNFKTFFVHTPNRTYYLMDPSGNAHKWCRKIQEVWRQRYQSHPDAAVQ

[2] = biological target: RET (Homo sapiens, UniProt P07949); test: Panel of 98 purified protein kinases: RET; type: biochemical; conditions: 98 purified protein kinases panel, data not shown
[3] = tested on: GEO colorectal xenograft; test: GEO xenograft tumor growth; type: in vivo, mice; conditions: GEO xenografts, compared with rapamycin
[4] = biological target: PI3Kδ (Homo sapiens, UniProt O00329); test: Panel of 98 purified protein kinases: PI3Kδ; type: biochemical; conditions: 98 purified protein kinases panel, data not shown
[5] = biological target: mTOR (Homo sapiens, UniProt P42345); test: Panel of 98 purified protein kinases: mTOR; type: biochemical; conditions: 98 purified protein kinases panel
[6] = tested on: GEO colorectal xenograft; test: GEO xenograft pharmacodynamics; type: in vivo, mice; conditions: GEO xenografts, 12 days
Outline: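 GEO cells implanted s.c. in right flank of nu/nu CD-1 mice and dosed for 12 days. Tumors collected 2, 8 and 24 h post-dose and snap frozen. Phospho- and total 4E-BP1 (37/46), Akt (473), S6 (235/236) quantified by Western blot; n=2.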

[7] = tested on: mTORC1 and mTORC2 signaling; test: In vitro mTORC1/mTORC2 signaling; type: cell-based; conditions: for Akt phosphorylation at mTORC2-specific Ser473 site: Supplemental Figure 1A
[8] = biological target: PI3Kγ (Homo sapiens, UniProt P48736); test: Panel of 98 purified protein kinases: PI3Kγ; type: biochemical; conditions: 98 purified protein kinases panel, data not shown
[9] = biological target: PIP5Kγ (Homo sapiens, UniProt O60331); test: Panel of 98 purified protein kinases: PIP5Kγ; type: biochemical; conditions: 98 purified protein kinases panel, data not shown
[10] = tested on: RIP-Tag2 tumors; test: RIP-Tag2 tumor vascularity; type: in vivo, mice
Outline: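 RIP-Tag2 mice, 9–10 weeks old, dosed up to 7 days. Vehicle (Labrafil or water); test compound 75 mg/kg BID by gavage; OSI-930 200 mg/kg QD by gavage; rapamycin 20 mg/kg QD ip. Perfusion-fixed, 60–80 µm sections stained for CD31 and basement membrane. Area density at threshold 30–50; empty sleeves scored. SEM of 3–8 mice per group; ANOVA/Fisher PLSD.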

[11] = tested on: RIP-Tag2 tumors; test: Vascular regrowth after cessation of OSI-930 in RIP-Tag2 tumors; type: in vivo, mice
[12] = tested on: RIP-Tag2 tumors; test: Intratumoral hemorrhage; type: in vivo, mice; conditions: 4 days after cessation of OSI-930
Outline: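 Regrowth design in 10-week-old RIP-Tag2 mice: OSI-930 for 7 days, then vehicle, test compound or rapamycin for 4 days; vehicle-only arm runs 11 days. Perfusion-fixed tumors cut at 60–80 µm. Erythrocytes immunostained; area density from fluorescence images at empirical threshold 30–50. Values are SEM of 3–8 mice per group; ANOVA with Fisher PLSD.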

[13] = tested on: RIP-Tag2 tumors; test: VEGF in RIP-Tag2 tumor lysates, multiplex antibody array; type: in vivo, mice; conditions: for VEGF-B expression: data not shown
Outline: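 Tumors from RIP-Tag2 mice given vehicle, test compound or rapamycin. Tumor lysates run on mouse angiogenesis antibody arrays per manufacturer's directions. VEGF signal read as pixel density. SEM of 3–8 mice per group; ANOVA with Fisher PLSD.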

[14] = biological target: MEK2 (Homo sapiens, UniProt P36507); test: Panel of 98 purified protein kinases: MEK2; type: biochemical; conditions: 98 purified protein kinases panel, data not shown
[15] = tested on: RIP-Tag2 pancreatic neuroendocrine tumors; test: Signaling, proliferation and apoptosis in RIP-Tag2 tumors, single agents; type: in vivo, mice; conditions: for Akt and 4E-BP1 phosphorylation: 7-day treatment
Outline: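 RIP-Tag2 mice (9–10 weeks) treated 7 days: test compound 75 mg/kg BID gavage, rapamycin 20 mg/kg QD ip, or vehicle. Perfusion-fixed tumor sections (60–80 µm) immunostained for phospho-S6K, phospho-Akt and phospho-4E-BP1 with CD31, plus phospho-histone H3 and activated caspase-3. Examined by fluorescence/confocal microscopy and quantified. SEM of 3–8 mice per group; ANOVA with Fisher PLSD.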

[16] = biological target: JNK3 (Homo sapiens, UniProt P53779); test: Panel of 98 purified protein kinases: JNK3; type: biochemical; conditions: 98 purified protein kinases panel, data not shown

PI3Kδ, sequence (O00329 whole entry, species assumed): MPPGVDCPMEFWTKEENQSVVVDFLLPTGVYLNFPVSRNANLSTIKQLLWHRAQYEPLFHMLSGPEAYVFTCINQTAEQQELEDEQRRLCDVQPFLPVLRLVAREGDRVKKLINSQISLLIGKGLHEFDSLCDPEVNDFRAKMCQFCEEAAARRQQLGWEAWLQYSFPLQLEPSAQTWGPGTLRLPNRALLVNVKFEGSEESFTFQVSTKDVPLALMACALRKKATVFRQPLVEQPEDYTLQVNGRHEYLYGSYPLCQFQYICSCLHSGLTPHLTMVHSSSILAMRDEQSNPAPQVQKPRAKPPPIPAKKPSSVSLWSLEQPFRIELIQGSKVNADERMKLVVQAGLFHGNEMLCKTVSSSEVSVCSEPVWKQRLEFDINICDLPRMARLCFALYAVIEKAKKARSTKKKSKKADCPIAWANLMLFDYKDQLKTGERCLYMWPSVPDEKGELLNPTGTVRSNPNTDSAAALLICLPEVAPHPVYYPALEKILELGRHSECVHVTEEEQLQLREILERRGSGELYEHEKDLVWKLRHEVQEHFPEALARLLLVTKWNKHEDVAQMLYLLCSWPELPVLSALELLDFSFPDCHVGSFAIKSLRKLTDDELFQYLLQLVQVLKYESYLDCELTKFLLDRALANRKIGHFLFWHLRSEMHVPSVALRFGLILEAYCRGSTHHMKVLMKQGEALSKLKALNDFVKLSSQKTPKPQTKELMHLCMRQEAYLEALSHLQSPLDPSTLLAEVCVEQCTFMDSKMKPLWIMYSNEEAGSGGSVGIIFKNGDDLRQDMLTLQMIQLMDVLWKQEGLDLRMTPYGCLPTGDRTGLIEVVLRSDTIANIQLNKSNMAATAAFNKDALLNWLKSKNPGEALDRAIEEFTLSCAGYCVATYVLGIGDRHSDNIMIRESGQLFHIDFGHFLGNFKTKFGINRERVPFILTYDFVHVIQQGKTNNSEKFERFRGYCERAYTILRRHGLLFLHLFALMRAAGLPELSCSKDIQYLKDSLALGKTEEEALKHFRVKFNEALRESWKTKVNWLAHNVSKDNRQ
PI3Kδ, sequence (P27986 whole entry partner, species assumed): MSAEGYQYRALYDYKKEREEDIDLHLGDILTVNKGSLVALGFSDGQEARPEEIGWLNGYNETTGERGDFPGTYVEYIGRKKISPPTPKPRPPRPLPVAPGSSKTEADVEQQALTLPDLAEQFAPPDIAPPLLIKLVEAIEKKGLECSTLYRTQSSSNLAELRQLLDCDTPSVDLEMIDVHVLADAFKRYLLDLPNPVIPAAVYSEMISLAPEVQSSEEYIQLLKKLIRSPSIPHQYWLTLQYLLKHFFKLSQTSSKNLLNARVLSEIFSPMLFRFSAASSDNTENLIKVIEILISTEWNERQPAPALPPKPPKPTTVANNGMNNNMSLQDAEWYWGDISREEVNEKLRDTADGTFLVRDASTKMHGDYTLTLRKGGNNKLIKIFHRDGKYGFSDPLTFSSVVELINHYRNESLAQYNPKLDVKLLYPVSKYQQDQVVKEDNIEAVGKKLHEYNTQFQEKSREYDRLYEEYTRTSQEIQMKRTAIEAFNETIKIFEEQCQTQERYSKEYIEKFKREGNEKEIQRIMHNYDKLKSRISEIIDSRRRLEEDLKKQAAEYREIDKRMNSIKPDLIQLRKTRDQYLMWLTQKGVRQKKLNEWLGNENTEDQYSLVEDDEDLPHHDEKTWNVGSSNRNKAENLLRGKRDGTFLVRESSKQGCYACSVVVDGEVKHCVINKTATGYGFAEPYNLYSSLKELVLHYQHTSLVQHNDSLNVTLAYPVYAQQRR
RET, sequence (P07949 29-1114, species assumed): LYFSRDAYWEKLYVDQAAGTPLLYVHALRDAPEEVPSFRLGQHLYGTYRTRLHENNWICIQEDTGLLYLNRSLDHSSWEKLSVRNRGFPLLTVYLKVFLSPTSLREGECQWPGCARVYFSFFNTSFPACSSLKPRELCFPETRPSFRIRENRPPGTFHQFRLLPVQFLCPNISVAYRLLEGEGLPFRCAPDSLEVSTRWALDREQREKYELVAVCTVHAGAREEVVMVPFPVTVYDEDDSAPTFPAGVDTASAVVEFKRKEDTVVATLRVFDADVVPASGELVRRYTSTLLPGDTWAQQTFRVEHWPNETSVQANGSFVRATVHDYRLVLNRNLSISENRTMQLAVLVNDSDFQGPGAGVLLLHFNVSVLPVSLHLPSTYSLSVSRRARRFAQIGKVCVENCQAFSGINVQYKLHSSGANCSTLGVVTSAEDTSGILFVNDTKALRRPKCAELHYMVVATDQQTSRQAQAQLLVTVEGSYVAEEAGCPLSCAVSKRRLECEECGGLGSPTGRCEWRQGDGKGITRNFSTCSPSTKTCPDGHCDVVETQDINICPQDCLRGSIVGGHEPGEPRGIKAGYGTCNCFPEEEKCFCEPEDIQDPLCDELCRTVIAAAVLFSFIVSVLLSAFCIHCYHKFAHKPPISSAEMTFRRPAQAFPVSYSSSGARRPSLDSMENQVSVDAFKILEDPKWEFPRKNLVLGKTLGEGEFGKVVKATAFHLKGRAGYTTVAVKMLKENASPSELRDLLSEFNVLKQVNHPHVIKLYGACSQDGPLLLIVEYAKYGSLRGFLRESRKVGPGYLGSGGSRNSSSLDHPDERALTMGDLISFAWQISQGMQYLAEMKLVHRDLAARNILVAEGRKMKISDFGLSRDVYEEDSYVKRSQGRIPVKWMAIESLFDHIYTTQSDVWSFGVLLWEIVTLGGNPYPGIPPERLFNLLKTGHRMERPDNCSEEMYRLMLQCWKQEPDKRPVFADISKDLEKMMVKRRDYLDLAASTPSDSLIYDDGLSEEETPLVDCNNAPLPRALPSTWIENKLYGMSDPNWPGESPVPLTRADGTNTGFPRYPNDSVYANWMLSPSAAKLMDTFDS
PI3Kγ, sequence (P48736 whole entry, species assumed): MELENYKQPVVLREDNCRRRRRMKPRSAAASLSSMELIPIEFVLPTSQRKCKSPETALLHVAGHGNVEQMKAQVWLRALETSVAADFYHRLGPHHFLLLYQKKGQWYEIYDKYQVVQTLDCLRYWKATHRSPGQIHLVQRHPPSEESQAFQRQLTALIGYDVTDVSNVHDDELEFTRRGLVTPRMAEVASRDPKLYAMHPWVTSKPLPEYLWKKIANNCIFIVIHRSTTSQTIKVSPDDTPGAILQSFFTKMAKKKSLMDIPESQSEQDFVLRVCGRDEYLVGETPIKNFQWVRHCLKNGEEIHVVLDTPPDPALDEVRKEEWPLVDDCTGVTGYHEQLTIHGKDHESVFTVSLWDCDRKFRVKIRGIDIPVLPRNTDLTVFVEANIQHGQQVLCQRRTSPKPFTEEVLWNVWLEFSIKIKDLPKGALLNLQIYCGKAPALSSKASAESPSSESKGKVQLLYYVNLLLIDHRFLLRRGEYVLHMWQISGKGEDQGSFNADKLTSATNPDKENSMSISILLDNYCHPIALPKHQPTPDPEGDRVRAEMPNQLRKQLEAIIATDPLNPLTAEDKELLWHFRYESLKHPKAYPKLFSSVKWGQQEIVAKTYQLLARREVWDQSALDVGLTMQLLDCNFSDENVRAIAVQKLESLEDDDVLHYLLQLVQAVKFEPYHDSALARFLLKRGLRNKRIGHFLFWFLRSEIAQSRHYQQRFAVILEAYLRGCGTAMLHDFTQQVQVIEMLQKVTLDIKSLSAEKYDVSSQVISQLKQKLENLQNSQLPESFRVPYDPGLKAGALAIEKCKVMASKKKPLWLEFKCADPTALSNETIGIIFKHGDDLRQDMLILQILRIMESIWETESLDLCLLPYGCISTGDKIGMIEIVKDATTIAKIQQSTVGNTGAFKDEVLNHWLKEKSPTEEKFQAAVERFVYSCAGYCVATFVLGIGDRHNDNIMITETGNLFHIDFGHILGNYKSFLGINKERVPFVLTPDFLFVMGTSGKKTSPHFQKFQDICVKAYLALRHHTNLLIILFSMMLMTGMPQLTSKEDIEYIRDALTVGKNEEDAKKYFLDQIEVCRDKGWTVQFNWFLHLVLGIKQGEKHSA
PIP5Kγ, sequence (O60331 whole entry): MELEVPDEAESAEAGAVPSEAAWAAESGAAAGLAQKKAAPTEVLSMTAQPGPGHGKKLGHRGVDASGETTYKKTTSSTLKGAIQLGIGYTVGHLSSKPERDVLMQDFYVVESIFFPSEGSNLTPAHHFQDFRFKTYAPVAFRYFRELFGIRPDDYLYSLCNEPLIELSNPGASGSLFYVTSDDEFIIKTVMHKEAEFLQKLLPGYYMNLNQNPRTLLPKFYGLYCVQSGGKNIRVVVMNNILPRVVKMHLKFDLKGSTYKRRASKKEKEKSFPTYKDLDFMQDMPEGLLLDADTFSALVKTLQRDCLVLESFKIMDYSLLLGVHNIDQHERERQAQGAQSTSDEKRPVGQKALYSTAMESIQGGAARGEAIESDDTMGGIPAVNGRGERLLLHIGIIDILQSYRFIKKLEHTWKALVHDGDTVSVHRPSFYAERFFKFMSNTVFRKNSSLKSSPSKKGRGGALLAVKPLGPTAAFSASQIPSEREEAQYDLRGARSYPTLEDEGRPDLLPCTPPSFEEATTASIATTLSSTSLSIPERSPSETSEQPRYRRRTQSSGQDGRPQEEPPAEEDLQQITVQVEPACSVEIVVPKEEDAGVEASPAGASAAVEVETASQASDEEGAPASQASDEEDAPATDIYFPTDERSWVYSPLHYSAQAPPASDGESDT
MEK2, sequence (P36507 whole entry, species assumed): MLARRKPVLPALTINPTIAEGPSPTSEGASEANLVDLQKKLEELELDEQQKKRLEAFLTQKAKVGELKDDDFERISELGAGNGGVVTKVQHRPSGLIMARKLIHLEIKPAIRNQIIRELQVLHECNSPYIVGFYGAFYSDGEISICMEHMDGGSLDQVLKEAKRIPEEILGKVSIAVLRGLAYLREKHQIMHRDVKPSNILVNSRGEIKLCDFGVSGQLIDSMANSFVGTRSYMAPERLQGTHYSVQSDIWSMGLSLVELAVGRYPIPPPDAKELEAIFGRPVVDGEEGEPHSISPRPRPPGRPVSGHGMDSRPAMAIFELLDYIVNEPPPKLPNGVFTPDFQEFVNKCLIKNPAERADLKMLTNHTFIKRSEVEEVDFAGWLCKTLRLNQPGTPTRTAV

Compound	activity against PDK1 [1]	inhibition of RET [2]	tumor growth [3]	inhibition of PI3Kδ [4]	inhibition of mTOR [5]	4E-BP1 phosphorylation at Ser37/46 [7]	Akt phosphorylation at mTORC2-specific Ser473 site [7]	inhibition of PI3Kγ [8]	empty basement membrane sleeves (vessel regression) ([10]; RIP-Tag2, 7 days)	VEGF-B expression [13]	Akt and 4E-BP1 phosphorylation [15]	other results
COc1cccc2cc(-c3nc([C@H]4CC[C@H](C(=O)O)CC4)n4ncnc(N)c34)[nH]c12 [OSI-027]	inactive	greater than 90%	slowed tumor growth more than did rapamycin	greater than 90%	fully inhibited	inhibited	dose-dependently attenuated	greater than 90%	–	–	–	4E-BP1, Akt, and S6 phosphorylation ([6]; 65 mg/kg, after 2 hours): decreased; inhibition of PIP5Kγ [9]: significantly inhibited
O=C(Nc1ccc(OC(F)(F)F)cc1)c1sccc1NCc1ccnc2ccccc12 [OSI-930]	–	–	–	–	–	–	–	–	numerous	–	–	decrease in vessel density ([11]; OSI-930 7 days, then vehicle 4 days after cessation): 18%; reduction of tumor vascularity ([11]; regrowth study, OSI-930 for 7 days): 63%; TER-119 levels, difference from baseline [12]: ≤ 28%
Nc1nccn2c1c(-c1cc3cccc(Cl)c3[nH]1)nc2[C@H]1CC[C@H](C(=O)O)CC1 [OXA-01]	inactive	greater than 90%	slowed tumor growth more than did rapamycin	greater than 90%	fully inhibited	inhibited	dose-dependently attenuated	greater than 90%	not apparent	unchanged	decreased	reduction of tumor vascularity (CD31) ([10]; RIP-Tag2, at 1, 2, or 4 days): not detectably reduced; decrease in tumor vessel regrowth ([11]; named drug for 1 day after withdrawal of OSI-930, data not shown): no significant decrease; inhibition of MEK2 [14]: inhibited; apoptosis measured by activated-caspase-3 ([15]; 7 days): increased; cellular proliferation determined by phospho-histone H3 ([15]; 7 days): decreased; inhibition of JNK3 [16]: inhibited
CO[C@H]1C[C@@H]2CC[C@@H](C)[C@@](O)(O2)C(=O)C(=O)N2CCCC[C@H]2C(=O)O[C@H]([C@H](C)C[C@@H]2CC[C@@H](O)[C@H](OC)C2)CC(=O)[C@H](C)/C=C(\C)[C@@H](O)[C@@H](OC)C(=O)[C@H](C)C[C@H](C)/C=C/C=C/C=C/1C [rapamycin, reference compound]	–	–	–	–	–	failed to inhibit	failed to inhibit	–	not apparent	unchanged	not observed	reduction of tumor vascularity (CD31) compared to baseline ([10]; RIP-Tag2, 7 days): not significantly reduced; reduction of VEGF-A (densitometric analysis) [13]: no significant reduction; phospho-S6 and phospho-4E-BP1 ([6]; 20 mg/kg): inhibited; S6Kinase and its substrate S6 [7]: inhibited; phopsho-S6K relative to control [15]: inhibited

— article PMC3077087 (Cancer research, 2011)
